Here are results for 2 compounds from article PMC7723353 (Revista do Instituto de Medicina Tropical de São Paulo, 2020).

The structures appear in SMILES notation.

Data set [1] in a line: Cytotoxicity by MTT assay in Vero cells. In kind it is cell-based. As to conditions: African green monkey, Vero cells (African green monkey kidney). The procedure, abridged: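 Vero cells at 2.7 × 10^5 cells/mL in MEM with 5% FBS, held 24 h at 37 °C, 5% CO2. Medium replaced by two-fold serial dilutions of test compound from DMSO stocks, or DMSO; medium-only cell controls. Incubation 4 days at 37 °C, then MTT (5 mg/mL solution) for 4 h. Formazan dissolved in DMSO, absorbance read at 540 nm. CC50 from % viability by regression.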
In general terms: Formazan colour is commonly taken as a measure of viable cells.

Data set [2] concerns Zika virus (clinical isolate, IMT17). The data set is described as follows: Anti-ZIKV viral plaque reduction assay in Vero cells. In kind it is cell-based. As to conditions: for EC50: 96 h, read-out: Anti-ZIKV activity EC50; for Selectivity index (SI): ratio between cytotoxicity and antiviral activity (CC50/EC50), Vero cells. In outline: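 ZIKV clinical isolate IMT17 on Vero cells (1.5 × 10^5 cells/well, grown 24 h). Infection at 100 PFU/well for 1 h at 37 °C, 5% CO2, then PBS (pH 7.0) wash. Test compound at several concentrations in 2X MEM, 2% FBS, 50% high-viscosity CMC overlay. Ribavirin positive control; medium and DMSO controls. After 4 days, crystal violet stain; plaque counts give % inhibition, EC50 by non-linear regression; SI = CC50/EC50.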
For orientation: In a plaque reduction assay, fewer plaques than in the control indicate reduced infectivity or spread.

By CC50 is commonly meant the concentration at which the toxic effect on the cells reaches its halfway point. The EC50 is the concentration giving half of the maximal effect. The compound `NC(=O)c1ncn([C@@H]2O[C@H](CO)[C@@H](O)[C@H]2O)n1` [Ribavirin, reference compound] came in with a CC50 at 4 days in data set [1] of 2590 µM. Besides, the concentration giving a half-maximal response (EC50) in data set [2] (Zika virus, Vero) was 98.5 ± 6.46 µM. In addition, in data set [2], the “Selectivity index (SI)” value worked out at 26.25.
For orientation: EC90 means the concentration at which the effect reaches the 90% level. With `CC(C)c1cc2c(cc1O)[C@@]1(C)CCC[C@@](C)(C=O)[C@@H]1CC2` [Compound 8, 18-oxoferruginol], the midpoint of cytotoxicity in data set [1], the CC50 at 4 days, lay at 35.1 ± 5.2 µM. In addition, in data set [2] (Zika virus, Vero), it took 20.8 ± 3.75 µM to reach the 90% level (EC90) and the EC50 was 2.6 ± 0.07 µM. Moreover, the “Selectivity index (SI)” value in data set [2] is recorded as 13.51.
